Assay results: ChEMBL document CHEMBL1125290, “Bis basic substituted diaminobenzobisthiazoles as potential antiarthritic agents” (1992)

Tests used:
Assay type in all cases: functional
Rattus norvegicus [1] = experiment: Antiinflammatory activity against D-adjuvant arthritis in injected rat paw at the dose of 50 mg/kg by oral administration
Rattus norvegicus [2] = experiment: Antiinflammatory activity against D-adjuvant arthritis in uninjected rat paw at the dose of 50 mg/kg by oral administration
In short: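 Rat developing adjuvant arthritis screen with oral dosing on a prophylactic protocol. Percent change in body weight versus untreated animals was recorded as a preliminary toxicity sign. Significance was assessed against controls by two-tailed Student's t test, p < 0.05.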

Rattus norvegicus [3] = species: Rattus norvegicus; experiment: Antiinflammatory activity in D-adjuvant induced arthritis in rat measured by the change in body weight; design: concentration or dose not given beside the values
Rattus norvegicus [4] = experiment: Antiinflammatory activity against carrageenan induced rat paw edema (CPE), dosed orally
In short: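 Male Sprague–Dawley rats (150 ± 10 g), five per group. Compound or vehicle given orally in 0.5% methylcellulose 1 h before subplantar injection of 0.1 mL 1% carrageenan in saline into the right hind paw. Paw volume measured by mercury displacement before dosing and 3 h after carrageenan; the difference is the edema volume. ANOVA with Dunnett's t test.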

Compound | inhibition in vivo at 50 mg/kg (Rattus norvegicus [1]) | inhibition in vivo at 50 mg/kg (Rattus norvegicus [2]) | Activity (Rattus norvegicus [3]) | Inhibition (Rattus norvegicus [4])
CCOC(=O)c1c2sc(N)nc2cc2nc(N)sc12 | 23% | 0% | -14% | 2%
O=C(CN1CCCCC1CCO)Nc1nc2cc3nc(NC(=O)CN4CCCCC4CCO)sc3cc2s1 (centres undefined) | 4% | 5% | -9% | 30%
CCN(CC)CC(=O)Nc1nc2cc3nc(NC(=O)CN(CC)CC)sc3c(Br)c2s1 | 80% | 100% | -45% | 0%
O=C(CNC1CC1)Nc1nc2cc3nc(NC(=O)CNC4CC4)sc3cc2s1 | 0% | 16% | 14% | 18%
O=C(CN1CCN(CCO)CC1)Nc1nc2cc3nc(NC(=O)CN4CCN(CCO)CC4)sc3cc2s1 | 16% | 72% | 0% | 24%
CC1CCN(CC(=O)Nc2nc3cc4nc(NC(=O)CN5CCC(C)CC5)sc4cc3s2)CC1 | 70% | 100% | -26% | 20%
O=C(CN1CCC(c2ccccc2)CC1)Nc1nc2cc3nc(NC(=O)CN4CCC(c5ccccc5)CC4)sc3cc2s1 | 40% | 12% | -12% | 1%
O=C(CNC1CCCCCC1)Nc1nc2cc3nc(NC(=O)CNC4CCCCCC4)sc3cc2s1 | 6% | 59% | 1% | 0%
O=C(CNc1ccccc1)Nc1nc2cc3nc(NC(=O)CNc4ccccc4)sc3cc2s1 | 0% | 0% | -11% | 0%
CCN(CC)CC(=O)Nc1nc2c(s1)c(OC)cc1nc(NC(=O)CN(CC)CC)sc12 | 47% | 51% | 7% | 32%
O=C(CN1CCNCC1)Nc1nc2cc3nc(NC(=O)CN4CCNCC4)sc3cc2s1 | 31% | 27% | -9% | 19%
O=C(CN1CCC(Cc2ccccc2)CC1)Nc1nc2cc3nc(NC(=O)CN4CCC(Cc5ccccc5)CC4)sc3cc2s1 | 15% | 13% | -16% | 9%
CCN(CC)CCCC(C)Nc1nc2cc3nc(NC(C)CCCN(CC)CC)sc3cc2s1 (centres undefined) | 0% | 0% | -17% | 0%
O=C(CN1CCN(c2ccc(Cl)cc2)CC1)Nc1nc2cc3nc(NC(=O)CN4CCN(c5ccc(Cl)cc5)CC4)sc3cc2s1 | 21% | 41% | – | 12%
CCN(CC)CC(=O)Nc1nc2c(s1)c(OC)c(Cl)c1nc(NC(=O)CN(CC)CC)sc12 | 38% | 8% | -11% | 17%
CCN(CC)CC(=O)Nc1nc2cc3nc(NC(=O)CN(CC)CC)sc3c(Cl)c2s1 | 94% | 100% | -46% | 8%
O=C(CN1CCN(c2ccccc2)CC1)Nc1nc2cc3nc(NC(=O)CN4CCN(c5ccccc5)CC4)sc3cc2s1 | 40% | 56% | 1% | 0%

Compound | inhibition in vivo at 50 mg/kg (Rattus norvegicus [1]) | inhibition in vivo at 50 mg/kg (Rattus norvegicus [2]) | Activity (Rattus norvegicus [3]) | Inhibition (Rattus norvegicus [4])
CN(CC(=O)Nc1nc2cc3nc(NC(=O)CN(C)C4CCCCCCC4)sc3cc2s1)C1CCCCCCC1 | 22% | 29% | -3% | 0%
CCN(CC)CC(=O)Nc1nc2cc3nc(NC(=O)CN4CCCCC4)sc3cc2s1 | 50% | 58% | -14% | 20%
CC1CCCCN1CC(=O)Nc1nc2cc3nc(NC(=O)CN4CCCCC4C)sc3cc2s1 (centres undefined) | 41% | 82% | 6% | 0%
O=C(CN1CCCC1)Nc1nc2cc3nc(NC(=O)CN4CCCC4)sc3cc2s1 | 18% | 21% | -21% | 17%
O=C(CN1CCN(CC(F)(F)F)CC1)Nc1nc2cc3nc(NC(=O)CN4CCN(CC(F)(F)F)CC4)sc3cc2s1 | 0% | 10% | -13% | 25%
CCOC(=O)C1CCCCN1CC(=O)Nc1nc2cc3nc(NC(=O)CN4CCCCC4C(=O)OCC)sc3cc2s1 (centres undefined) | 6% | 0% | -16% | 20%
CCN(CC)CC(=O)N(CC)c1nc2cc3nc(N(CC)C(=O)CN(CC)CC)sc3c(Br)c2s1 | 0% | 0% | -16% | 16%
O=C(CN1CCCCCC1)Nc1nc2cc3nc(NC(=O)CN4CCCCCC4)sc3cc2s1 | 26% | 27% | – | 0%
Cc1c2nc(N)sc2c(C(=O)[O-])c2sc(N)nc12.[Na+] | 7% | 0% | -15% | 22%
O=C(CN1CCC(N2CCCCC2)CC1)Nc1nc2cc3nc(NC(=O)CN4CCC(N5CCCCC5)CC4)sc3cc2s1 | 46% | 38% | -3% | 0%
CN(C)CC(=O)Nc1nc2cc3nc(NC(=O)CN(C)C)sc3cc2s1 | 1% | 81% | -37% | 8%
CN(CC(=O)Nc1nc2cc3nc(NC(=O)CN(C)C4CCCC4)sc3cc2s1)C1CCCC1 | 21% | 3% | -18% | 6%
Cl.Cl.O=C(CN1CCOCC1)Nc1nc2cc3nc(NC(=O)CN4CCOCC4)sc3cc2s1 | 18% | 21% | -21% | 17%
CCN(CC)CC(=O)Nc1nc2c(ccc3nc(NC(=O)CN(CC)CC)sc32)s1.Cl.Cl | 2% | 36% | -20% | 0%
CC1CN(CC(=O)Nc2nc3cc4nc(NC(=O)CN5CC(C)NCC5C)sc4cc3s2)C(C)CN1.Cl.Cl.Cl.Cl (centres undefined) | 0% | 0% | -6% | 0%
CCN(CC)CC(=O)Nc1nc2c(Cl)c3nc(NC(=O)CN(CC)CC)sc3c(C#N)c2s1.Cl.Cl | 80% | 100% | -35% | 19%
O=C(CN1CCN(Cc2ccccc2)CC1)Nc1nc2cc3nc(NC(=O)CN4CCN(Cc5ccccc5)CC4)sc3cc2s1 | 5% | 6% | -6% | 26%
